For four molecules, inhibition, Activity and IC50 results are on record in ChEMBL document CHEMBL1155746, “Isolation of new protein phosphatase inhibitors from two cyanobacteria species, Planktothrix spp” (J Nat Prod, 2001).

For assay [1], the species on record is Oryctolagus cuniculus. Put plainly: Inhibition of rabbit skeletal muscle PP1 at 100 ug/mL by liquid scintillation counter. In outline:
(§1)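 Enzyme at 0.05 unit/50 µL was incubated with 32P-labelled myelin basic protein, which had been phosphorylated using cAMP-dependent kinase catalytic subunit and γ-[32P]ATP. Reactions ran at 30 °C for 10 min in duplicate and were stopped with 20% trichloroacetic acid on ice. Released 32Pi in the supernatant was counted by liquid scintillation. The control received MeOH.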

The species entered for assay [2] is Homo sapiens. Put plainly: Inhibition of human red blood cells PP2A at 100 ug/mL by liquid scintillation counter. The essentials: as §1
Assay [3] in a line: Inhibition of PTP-S2 expressed in Escherichia coli JM109 at 100 ug/mL.
Assay [4] has as its target Dual specificity protein phosphatase 3 (Homo sapiens) (UniProt P51452). Put plainly: Inhibition of human dual specificity protein phosphatase VHR expressed in Escherichia coli JM109 at 100 ug/mL.
In assay [5] the target is T1, M-phase inducer phosphatase 2 (Homo sapiens) (UniProt P30305).
T1 sequence (whole entry): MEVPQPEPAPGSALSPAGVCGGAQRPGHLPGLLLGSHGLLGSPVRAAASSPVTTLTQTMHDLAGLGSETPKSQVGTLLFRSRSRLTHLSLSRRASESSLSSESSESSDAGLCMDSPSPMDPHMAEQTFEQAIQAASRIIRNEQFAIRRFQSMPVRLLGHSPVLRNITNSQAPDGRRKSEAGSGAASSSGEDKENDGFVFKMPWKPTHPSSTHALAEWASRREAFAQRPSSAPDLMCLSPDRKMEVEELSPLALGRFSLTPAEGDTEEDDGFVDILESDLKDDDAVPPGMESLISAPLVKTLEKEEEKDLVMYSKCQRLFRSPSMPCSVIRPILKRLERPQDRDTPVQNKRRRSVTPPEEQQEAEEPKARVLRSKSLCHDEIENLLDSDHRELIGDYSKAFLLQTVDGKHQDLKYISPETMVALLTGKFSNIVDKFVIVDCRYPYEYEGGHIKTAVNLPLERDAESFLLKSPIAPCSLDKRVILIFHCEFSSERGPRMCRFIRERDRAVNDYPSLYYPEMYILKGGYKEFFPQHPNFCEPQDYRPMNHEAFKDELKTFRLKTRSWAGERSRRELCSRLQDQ
The experiment in a line: Inhibition of human dual specificity protein phosphatase Cdc25B expressed in Escherichia coli BL21 (DE3) at 100 ug/mL. In outline: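 The catalytic subunit was expressed from pET21b and purified. Substrate was 200 µM 3-O-methylfluorescein phosphate in 100 mM Tris-HCl, 40 mM NaCl, 1 mM dithiothreitol, 20% glycerol, pH 8.2, at 37 °C for 20 min. Reactions were stopped with 6 M guanidine-HCl/1 M MES, pH 5.5, and the absorbance increase at 477 nm was read. The control received MeOH.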

Assay [6] can be described thus: Inhibition of rabbit skeletal muscle PP1. Also on record: species or system Oryctolagus cuniculus. In outline:
as §1

Assay [7] in a line: Inhibition of human red blood cell PP2A. The essentials:
as §1

Calls of active or inactive are those of the source. The calls are words filed in the database; no cut-off is given here. *1 amine or outer side, *2 acyl side, *3 side chain or, on linkers, in order; H or OH if unused. Where a SMILES comes first, the peptide text is derived from it. Bridges are numbered along the chain shown (N, C = ends). [ ]: non-standard residue; d: D form. hTyr = N[C@@H](CCc1ccc(O)cc1)C(=O)O; aIle = CC[C@@H](C)[C@H](N)C(=O)O; NMeA = CN[C@@H](C)C(=O)O; CO = O=C([*:1])[*:2]

Chain of Dual specificity protein phosphatase 3 (Homo sapiens) (P51452 whole entry, looked up): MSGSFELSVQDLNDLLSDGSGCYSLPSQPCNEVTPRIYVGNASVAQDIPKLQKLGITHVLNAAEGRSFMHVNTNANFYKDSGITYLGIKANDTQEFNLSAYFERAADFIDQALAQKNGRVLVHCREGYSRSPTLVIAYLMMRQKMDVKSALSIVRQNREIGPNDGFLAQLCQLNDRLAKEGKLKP

Broadly, the inhibition is how much of the control response was suppressed. Read a high inhibition as strong suppression. On to `CC[C@H](C)[C@@H]1NC(=O)[C@H](NC(=O)N[C@@H](CCCNC(=N)N)C(=O)O)CCCCNC(=O)[C@H](Cc2ccccc2)NC(=O)[C@H](C)N(C)C(=O)[C@H](CCc2ccc(O)cc2)NC1=O` ({Arg-CO}-[dK]I[hTyr][NMeA]F; lactam 1-C), for which the inhibition in assay [1] turned out to be 38.1%; in assay [2], 41.5%. For the same molecule, the outcome in assay [3], in assay [4] and in assay [5] was inactive.

Turning to `CSCC[C@@H]1NC(=O)[C@H](NC(=O)N[C@@H](CCCNC(=N)N)C(=O)O)CCCCNC(=O)[C@H](Cc2ccccc2)NC(=O)[C@H](C)N(C)C(=O)[C@H](CCc2ccc(O)cc2)NC1=O` ({Arg-CO}-[dK]M[hTyr][NMeA]F; lactam 1-C), the inhibition in assay [1] was 43.3%; in assay [2], 62.8%. In addition, the result in assay [3], in assay [4] and in assay [5] was inactive.

On to `CC[C@@H](C)[C@@H]1NC(=O)[C@H](NC(=O)N[C@@H](Cc2ccc(O)cc2)C(=O)O)CCCCNC(=O)[C@H](Cc2ccccc2)NC(=O)[C@H](C)N(C)C(=O)[C@H](CCc2ccc(O)cc2)NC1=O` ({Tyr-CO}-[dK][aIle][hTyr][NMeA]F; lactam 1-C), for which the inhibition in assay [1] amounted to 11.2%; in assay [2], 9.6%. For the same molecule, the outcome in assay [3], in assay [4] and in assay [5] was inactive.

The term IC50 denotes the midpoint of a concentration-inhibition curve. Read a low IC50 as inhibition by little substance. With `CC[C@H](C)[C@@H]1NC(=O)[C@H](NC(=O)N[C@@H](CCCNC(=N)N)C(=O)O)CCCCNC(=O)[C@H](Cc2ccccc2)NC(=O)[C@H](CCc2ccc(O)cc2)N(C)C(=O)[C@H](CCc2ccc(O)cc2)NC1=O` [OSCILLAMIDE C], the figures for the inhibition in assay [1] and in assay [2] were 97.3% and 98.4%, respectively. Moreover, the half-inhibitory concentration (IC50) in assay [6] worked out at 0.9 µM; in assay [7], 1.33 µM. Also, the outcome in assay [3], in assay [4] and in assay [5] was inactive.
